Measurements taken from PMC3665732 (Chemical biology & drug design, 2013).

Legend:
Albino Swiss mice [1] = assay: Locomotor activity test; type: in vivo; details: 8 20 mg/kg, 10 5 mg/kg, 12 10 mg/kg; ip 30 min before the test; first 6 minutes; vehicle 554 ± 46
Albino Swiss mice [2] = assay: Forced swim test; type: in vivo; details: 30 min before the test; for antidepressant effect in the forced swim test (in words): mice, ip
Procedure, shortened: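 Male Albino Swiss mice (24-28 g), kept at 20 ± 1°C with free food and water and used once. Test compound was injected 30 min before the session. Each mouse swam 6 min in a glass cylinder (25 cm high, 10 cm diameter) holding 6 cm of water at 23-25°C. An observer timed immobility (floating, small head-keeping movements) over the last 4 min, after 2 min habituation. Mean ± SEM; Dunnett's test vs vehicle.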

| Compound | Locomotor activity 6 minutes (number of light beam crossings ± S.E.M.) (Albino Swiss mice [1]) | reduction in mice immobility time (Albino Swiss mice [2]; 5 mg/kg ip) | reduction in mice immobility time (Albino Swiss mice [2]; 10 mg/kg ip) | antidepressant effect in the forced swim test (in words) (Albino Swiss mice [2]) | reduction in mice immobility time (Albino Swiss mice [2]; 20 mg/kg ip) |
| --- | --- | --- | --- | --- | --- |
| CCCCCCCCCCCCN1CCN(c2ccc3cc([N+](=O)[O-])ccc3n2)CC1 [Compound 12, 2-(4-Dodecyl-piperazin-1-yl)-6-nitroquinoline] | 628 ± 55 | 10% | 8% | moderate antidepressant activity |  |
| CCCCCCCCCCN1CCN(c2ccc3cc([N+](=O)[O-])ccc3n2)CC1 [Compound 10, 2-(4-Decylo-piperazin-1-yl)-6-nitroquinoline] | 239 ± 41 | 12% |  | moderate antidepressant activity |  |
| CCCCCCCCCCCN1CCN(c2ccc3cc([N+](=O)[O-])ccc3n2)CC1 [Compound 11, 2-(4-Undecyl-piperazin-1-yl)-6-nitroquinoline] |  |  |  | ineffective |  |
| CCCCCCCCN1CCN(c2ccc3cc([N+](=O)[O-])ccc3n2)CC1 [Compound 8, 2-(4-Octyl-piperazin-1-yl)-6-nitroquinoline] | 453 ± 41 |  |  | moderate antidepressant activity | 15% |
| CCCCCCCCCN1CCN(c2ccc3cc([N+](=O)[O-])ccc3n2)CC1 [Compound 9, 2-(4-Nonyl-piperazin-1-yl)-6-nitroquinoline] |  |  |  | ineffective |  |
